Test system: HEK-293T
Experiment: Multiplex assay against HEK293T
Type: toxicity, cell-based
Conditions: human
Method in brief: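 Compound was added to live cells that had been stained at seeding with Hoechst33342, BioTracker Green Microtubule Cytoskeleton Dye, MitoTracker Red and Annexin V Alexa Fluor 680, and imaging followed on a CQ1 microscope at 37°C and 5% CO2. CellPathfinder machine-learning gating divided cells into Hoechst high-intensity objects or normal cells, normal cells into healthy, pyknosed or fragmented nuclei, and pyknosed cells into mitotic or apoptotic. Tubulin, mitochondrial-mass and membrane-permeability phenotypes are per cents of healthy-nucleus cells.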

[1] = 12 h, 1 µM, compound concentration 1 uM, replicate 1
[2] = 12 h, 1 µM, compound concentration 1 uM, replicate 2
[3] = 12 h, 10 µM, compound concentration 10 uM, replicate 1
[4] = 12 h, 10 µM, compound concentration 10 uM, replicate 2
[5] = 24 h, 1 µM, compound concentration 1 uM, replicate 1
[6] = 24 h, 1 µM, compound concentration 1 uM, replicate 2
[7] = 24 h, 10 µM, compound concentration 10 uM, replicate 1
[8] = 24 h, 10 µM, compound concentration 10 uM, replicate 2
[9] = 48 h, 1 µM, compound concentration 1 uM, replicate 1
[10] = 48 h, 1 µM, compound concentration 1 uM, replicate 2
[11] = 48 h, 10 µM, compound concentration 10 uM, replicate 1
[12] = 48 h, 10 µM, compound concentration 10 uM, replicate 2

## O=C(Nc1cc(-c2ccccc2)nn1-c1ccccc1F)c1ccc([N+](=O)[O-])cc1
[1]
  Population Apoptotic (%): 33%
  Population Fragmented Nuclei (%): 7%
  Population Healthy Nuclei (%): 78%
  Population Hoechst High Intensity Objects (%): 9%
  Population Membrane Permeable-Phenotype (%): 0%
  Population Mitochondria Different-Phenotype (%): 31%
  Population Mitotic Cells (%): 66%
  Population Normal (%): 90%
  Population Pyknosed Nuclei (%): 13%
  Population Tubulin-Different-Phenotype (%): 19%
  Total Cell Count: 402
[2]
  Population Apoptotic (%): 37%
  Population Fragmented Nuclei (%): 6%
  Population Healthy Nuclei (%): 83%
  Population Hoechst High Intensity Objects (%): 6%
  Population Mitochondria Different-Phenotype (%): 48%
  Population Mitotic Cells (%): 62%
  Population Normal (%): 94%
  Population Pyknosed Nuclei (%): 9%
  Total Cell Count: 417
[3]
  Population Apoptotic (%): 37%
  Population Fragmented Nuclei (%): 10%
  Population Healthy Nuclei (%): 71%
  Population Hoechst High Intensity Objects (%): 5%
  Population Membrane Permeable-Phenotype (%): 0%
  Population Mitochondria Different-Phenotype (%): 41%
  Population Mitotic Cells (%): 62%
  Population Normal (%): 94%
  Population Pyknosed Nuclei (%): 17%
  Population Tubulin-Different-Phenotype (%): 40%
  Total Cell Count: 342
[4]
  Population Apoptotic (%): 44%
  Population Fragmented Nuclei (%): 6%
  Population Healthy Nuclei (%): 73%
  Population Hoechst High Intensity Objects (%): 6%
  Population Mitochondria Different-Phenotype (%): 65%
  Population Mitotic Cells (%): 55%
  Population Normal (%): 93%
  Population Pyknosed Nuclei (%): 20%
  Population Tubulin-Different-Phenotype (%): 45%
  Total Cell Count: 367
[5]
  Population Apoptotic (%): 33%
  Population Fragmented Nuclei (%): 8%
  Population Healthy Nuclei (%): 78%
  Population Hoechst High Intensity Objects (%): 4%
  Population Membrane Permeable-Phenotype (%): 0%
  Population Mitochondria Different-Phenotype (%): 21%
  Population Mitotic Cells (%): 66%
  Population Normal (%): 95%
  Population Pyknosed Nuclei (%): 12%
  Population Tubulin-Different-Phenotype (%): 17%
  Total Cell Count: 481
[6]
  Population Apoptotic (%): 35%
  Population Fragmented Nuclei (%): 12%
  Population Membrane Permeable-Phenotype (%): 1%
  Population Mitochondria Different-Phenotype (%): 31%
  Population Mitotic Cells (%): 64%
  Population Pyknosed Nuclei (%): 8%
  Population Tubulin-Different-Phenotype (%): 16%
  Total Cell Count: 530
[7]
  Population Apoptotic (%): 15%
  Population Fragmented Nuclei (%): 9%
  Population Healthy Nuclei (%): 77%
  Population Hoechst High Intensity Objects (%): 2%
  Population Membrane Permeable-Phenotype (%): 0%
  Population Mitochondria Different-Phenotype (%): 35%
  Population Mitotic Cells (%): 84%
  Population Normal (%): 97%
  Population Pyknosed Nuclei (%): 13%
  Population Tubulin-Different-Phenotype (%): 35%
  Total Cell Count: 434
[8]
  Population Apoptotic (%): 22%
  Population Fragmented Nuclei (%): 7%
  Population Healthy Nuclei (%): 83%
  Population Hoechst High Intensity Objects (%): 3%
  Population Mitochondria Different-Phenotype (%): 47%
  Population Mitotic Cells (%): 77%
  Population Normal (%): 96%
  Population Pyknosed Nuclei (%): 8%
  Population Tubulin-Different-Phenotype (%): 33%
  Total Cell Count: 482
[9]
  Population Apoptotic (%): 17%
  Population Fragmented Nuclei (%): 13%
  Population Healthy Nuclei (%): 79%
  Population Hoechst High Intensity Objects (%): 3%
  Population Membrane Permeable-Phenotype (%): 2%
  Population Mitochondria Different-Phenotype (%): 14%
  Population Mitotic Cells (%): 82%
  Population Normal (%): 96%
  Population Pyknosed Nuclei (%): 7%
  Population Tubulin-Different-Phenotype (%): 9%
  Total Cell Count: 893
[10]
  Population Apoptotic (%): 33%
  Population Fragmented Nuclei (%): 17%
  Population Healthy Nuclei (%): 74%
  Population Hoechst High Intensity Objects (%): 2%
  Population Mitochondria Different-Phenotype (%): 15%
  Population Mitotic Cells (%): 66%
  Population Normal (%): 97%
  Population Tubulin-Different-Phenotype (%): 11%
  Total Cell Count: 799
[11]
  Population Apoptotic (%): 22%
  Population Fragmented Nuclei (%): 12%
  Population Healthy Nuclei (%): 77%
  Population Hoechst High Intensity Objects (%): 2%
  Population Membrane Permeable-Phenotype (%): 2%
  Population Mitochondria Different-Phenotype (%): 19%
  Population Mitotic Cells (%): 77%
  Population Normal (%): 97%
  Population Pyknosed Nuclei (%): 9%
  Population Tubulin-Different-Phenotype (%): 23%
  Total Cell Count: 671
[12]
  Population Apoptotic (%): 20%
  Population Fragmented Nuclei (%): 15%
  Population Hoechst High Intensity Objects (%): 3%
  Population Membrane Permeable-Phenotype (%): 1%
  Population Mitochondria Different-Phenotype (%): 27%
  Population Mitotic Cells (%): 79%
  Population Normal (%): 96%
  Population Pyknosed Nuclei (%): 6%
  Population Tubulin-Different-Phenotype (%): 26%
  Total Cell Count: 666

Reference: ChEMBL document CHEMBL5058577, “EUbOPEN Chemogenomics Library 2 (Multiplex)” (2022)
